From ChEMBL document CHEMBL4251662, “Alkyl indole-based cannabinoid type 2 receptor tools: Exploration of linker and fluorophore attachment” (Eur J Med Chem, 2018)
Active and inactive are the calls of the source. No cut-off for these calls is given here.

Key:
Cannabinoid receptor 2 [1] = target: T1, Cannabinoid receptor 2 (Homo sapiens, UniProt P34972); test: Displacement of [3H]CP55,940 from N-terminal HA-tagged human CB2 receptor expressed in HEK293 cell membranes at 10 uM after 1 hr by microbeta scintillation counting method relative to control
Outline: (§1)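 Single-point competition screen against [3H]CP55,940 in HEK293 cells over-expressing 3HA-tagged hCB2 or hCB1. Compounds giving more than 50% displacement went on to full concentration-response curves.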

Cannabinoid receptor 1 [2] = target: T2, Cannabinoid receptor 1 (Homo sapiens, UniProt P21554); test: Displacement of [3H]CP55,940 from N-terminal HA-tagged human CB1 receptor expressed in HEK293 cell membranes at 10 uM after 1 hr by microbeta scintillation counting method relative to control; outline: as §1
Cannabinoid receptor 1 [3] = target: T2, Cannabinoid receptor 1; test: Displacement of [3H]CP55,940 from N-terminal HA-tagged human CB1 receptor expressed in HEK293 cell membranes after 1 hr by microbeta scintillation counting method
Cannabinoid receptor 2 [4] = target: T1, Cannabinoid receptor 2; test: Displacement of [3H]CP55,940 from N-terminal HA-tagged human CB2 receptor expressed in HEK293 cell membranes after 1 hr by microbeta scintillation counting method
[5] = target: Potassium voltage-gated channel subfamily KQT member 2 (Homo sapiens) (UniProt O43526); test: Agonist activity at KCNQ2 (unknown origin)
[6] = target: T3, Nicotinamide N-methyltransferase (Homo sapiens) (UniProt P40261); test: Inhibition of NNMT (unknown origin)
T3 sequence (whole entry): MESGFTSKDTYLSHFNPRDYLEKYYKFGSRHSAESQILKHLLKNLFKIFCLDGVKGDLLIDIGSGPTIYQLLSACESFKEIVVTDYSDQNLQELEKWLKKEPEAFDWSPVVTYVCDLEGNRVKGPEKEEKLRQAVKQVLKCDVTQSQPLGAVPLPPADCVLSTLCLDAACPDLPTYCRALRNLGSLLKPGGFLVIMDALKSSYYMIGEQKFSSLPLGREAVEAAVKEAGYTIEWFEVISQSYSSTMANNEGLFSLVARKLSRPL

Leishmania donovani = test: Growth inhibition of Leishmania donovani; format: functional, organism-based
[7] = target: Interleukin-17A (Homo sapiens) (UniProt Q16552); test: Inhibition of IL-17 (unknown origin) assessed as disruption of IL-17 protein-protein interaction
[8] = target: T4, Potassium voltage-gated channel subfamily KQT member 3 (Homo sapiens) (UniProt O43525); test: Agonist activity at KCNQ3 (unknown origin)
T4 sequence (whole entry): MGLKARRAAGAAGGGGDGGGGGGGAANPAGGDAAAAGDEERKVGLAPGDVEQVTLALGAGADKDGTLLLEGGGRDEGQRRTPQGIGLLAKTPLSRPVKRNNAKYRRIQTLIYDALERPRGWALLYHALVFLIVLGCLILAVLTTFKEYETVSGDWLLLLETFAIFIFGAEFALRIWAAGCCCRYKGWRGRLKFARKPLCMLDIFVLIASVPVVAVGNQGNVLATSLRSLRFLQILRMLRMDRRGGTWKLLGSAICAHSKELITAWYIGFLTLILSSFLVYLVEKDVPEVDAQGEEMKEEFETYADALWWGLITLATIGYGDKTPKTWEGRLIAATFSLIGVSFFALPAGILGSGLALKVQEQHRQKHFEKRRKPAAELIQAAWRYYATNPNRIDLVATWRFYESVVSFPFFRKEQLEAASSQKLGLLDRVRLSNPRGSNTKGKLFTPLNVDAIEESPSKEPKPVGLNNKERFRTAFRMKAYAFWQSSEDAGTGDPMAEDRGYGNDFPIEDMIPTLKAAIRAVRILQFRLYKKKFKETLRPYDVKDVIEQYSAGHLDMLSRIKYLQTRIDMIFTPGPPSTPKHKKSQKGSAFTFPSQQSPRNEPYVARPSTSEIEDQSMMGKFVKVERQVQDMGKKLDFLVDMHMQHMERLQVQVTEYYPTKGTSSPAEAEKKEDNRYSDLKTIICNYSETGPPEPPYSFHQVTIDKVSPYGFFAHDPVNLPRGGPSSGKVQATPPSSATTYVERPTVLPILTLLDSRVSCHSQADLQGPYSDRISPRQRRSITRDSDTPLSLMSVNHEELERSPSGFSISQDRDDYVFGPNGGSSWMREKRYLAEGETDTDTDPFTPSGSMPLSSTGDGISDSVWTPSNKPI

[9] = target: T5, Free fatty acid receptor 4 (Homo sapiens) (UniProt Q5NUL3); test: Agonist activity at GPR120 (unknown origin); format: functional
T5 sequence (whole entry): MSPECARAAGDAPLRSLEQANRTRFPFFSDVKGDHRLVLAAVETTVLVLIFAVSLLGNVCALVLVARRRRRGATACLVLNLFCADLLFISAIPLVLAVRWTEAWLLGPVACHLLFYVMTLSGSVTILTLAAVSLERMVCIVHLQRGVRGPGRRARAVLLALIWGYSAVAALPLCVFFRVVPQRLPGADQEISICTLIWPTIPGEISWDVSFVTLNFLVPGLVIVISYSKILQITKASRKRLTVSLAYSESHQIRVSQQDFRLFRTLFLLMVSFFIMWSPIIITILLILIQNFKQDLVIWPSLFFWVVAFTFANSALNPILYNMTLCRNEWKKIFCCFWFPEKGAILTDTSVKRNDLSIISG

[10] = target: Proprotein convertase subtilisin/kexin type 9 (Homo sapiens) (UniProt Q8NBP7); test: Inhibition of PCSK9 (unknown origin)
HEK293 [11] = test: Effect on forskolin-stimulated cAMP level in HEK293 cells at 10 uM by BRET assay relative to control; format: ADME, cell-based; details: human, hek293, 10 µM
Outline: (§2)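 Wild-type HEK293 cells lacking transfected receptor, tested at 10 µM and 1 µM. Forskolin-stimulated cAMP measured by BRET as a check that responses are receptor-mediated.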

Cannabinoid receptor 2 [12] = target: T1, Cannabinoid receptor 2; test: Agonist activity at N-terminal HA-tagged human CB2 receptor expressed in HEK293 cells transfected with YFP-Epac-RLuc assessed as decrease in forskolin-stimulated cAMP level at 10 uM by BRET assay; format: functional, cell-based
Outline: (§3)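 Single-concentration screen at 10 µM in CB receptor-expressing HEK293 cells, run with and without CP55,940 as reference agonist. Forskolin-stimulated cAMP read by BRET biosensor. A fall in cAMP is scored as agonism and a rise as inverse agonism.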

HEK293 [13] = test: Effect on forskolin-stimulated cAMP level in HEK293 cells at 1 uM by BRET assay relative to control; format: ADME, cell-based; details: human, hek293, 1 µM; outline: as §2
Cannabinoid receptor 2 [14] = target: T1, Cannabinoid receptor 2; test: Agonist activity at N-terminal HA-tagged human CB2 receptor expressed in HEK293 cells transfected with YFP-Epac-RLuc assessed as decrease in forskolin-stimulated cAMP level by BRET assay relative to control; format: functional, cell-based
Outline: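 BRET cAMP biosensor read-out in HEK293 cells expressing HA-tagged human CB1 or CB2, with forskolin stimulation (5 µM). Concentration-response curves; area-under-curve values normalised to forskolin alone = 100% and basal = 0%. EC50 taken for agonists and IC50 for inverse agonists. Mean of at least three independent experiments, each point in duplicate.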

Cannabinoid receptor 1 [15] = target: T2, Cannabinoid receptor 1; test: Agonist activity at N-terminal HA-tagged human CB1 receptor expressed in HEK293 cells transfected with YFP-Epac-RLuc assessed as decrease in forskolin-stimulated cAMP level at 10 uM by BRET assay; format: functional, cell-based; outline: as §3

T2 sequence (P21554 whole entry): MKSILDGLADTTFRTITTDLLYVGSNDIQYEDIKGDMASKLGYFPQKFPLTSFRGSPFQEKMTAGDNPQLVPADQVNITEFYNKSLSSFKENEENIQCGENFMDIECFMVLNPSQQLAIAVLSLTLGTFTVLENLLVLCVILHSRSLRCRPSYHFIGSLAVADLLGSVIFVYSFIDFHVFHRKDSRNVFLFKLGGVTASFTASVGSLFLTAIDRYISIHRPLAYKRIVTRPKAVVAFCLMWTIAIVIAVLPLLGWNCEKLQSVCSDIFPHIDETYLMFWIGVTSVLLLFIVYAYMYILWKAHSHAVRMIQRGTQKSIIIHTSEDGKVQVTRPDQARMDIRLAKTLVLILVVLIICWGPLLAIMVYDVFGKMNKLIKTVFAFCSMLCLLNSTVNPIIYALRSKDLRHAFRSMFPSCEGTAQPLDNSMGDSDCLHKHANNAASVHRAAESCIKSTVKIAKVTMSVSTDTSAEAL
T1 sequence (P34972 whole entry): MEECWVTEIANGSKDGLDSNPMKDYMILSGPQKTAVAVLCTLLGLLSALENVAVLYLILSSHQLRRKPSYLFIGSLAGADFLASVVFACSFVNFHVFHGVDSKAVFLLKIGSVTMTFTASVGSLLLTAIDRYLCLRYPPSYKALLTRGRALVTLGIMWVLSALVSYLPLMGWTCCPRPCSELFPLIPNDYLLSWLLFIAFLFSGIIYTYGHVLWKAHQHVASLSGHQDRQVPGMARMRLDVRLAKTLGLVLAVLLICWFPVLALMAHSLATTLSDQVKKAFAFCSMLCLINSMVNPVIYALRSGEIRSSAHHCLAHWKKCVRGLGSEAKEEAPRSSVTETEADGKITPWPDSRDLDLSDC
Sequence of Potassium voltage-gated channel subfamily KQT member 2 (Homo sapiens) (O43526 whole entry): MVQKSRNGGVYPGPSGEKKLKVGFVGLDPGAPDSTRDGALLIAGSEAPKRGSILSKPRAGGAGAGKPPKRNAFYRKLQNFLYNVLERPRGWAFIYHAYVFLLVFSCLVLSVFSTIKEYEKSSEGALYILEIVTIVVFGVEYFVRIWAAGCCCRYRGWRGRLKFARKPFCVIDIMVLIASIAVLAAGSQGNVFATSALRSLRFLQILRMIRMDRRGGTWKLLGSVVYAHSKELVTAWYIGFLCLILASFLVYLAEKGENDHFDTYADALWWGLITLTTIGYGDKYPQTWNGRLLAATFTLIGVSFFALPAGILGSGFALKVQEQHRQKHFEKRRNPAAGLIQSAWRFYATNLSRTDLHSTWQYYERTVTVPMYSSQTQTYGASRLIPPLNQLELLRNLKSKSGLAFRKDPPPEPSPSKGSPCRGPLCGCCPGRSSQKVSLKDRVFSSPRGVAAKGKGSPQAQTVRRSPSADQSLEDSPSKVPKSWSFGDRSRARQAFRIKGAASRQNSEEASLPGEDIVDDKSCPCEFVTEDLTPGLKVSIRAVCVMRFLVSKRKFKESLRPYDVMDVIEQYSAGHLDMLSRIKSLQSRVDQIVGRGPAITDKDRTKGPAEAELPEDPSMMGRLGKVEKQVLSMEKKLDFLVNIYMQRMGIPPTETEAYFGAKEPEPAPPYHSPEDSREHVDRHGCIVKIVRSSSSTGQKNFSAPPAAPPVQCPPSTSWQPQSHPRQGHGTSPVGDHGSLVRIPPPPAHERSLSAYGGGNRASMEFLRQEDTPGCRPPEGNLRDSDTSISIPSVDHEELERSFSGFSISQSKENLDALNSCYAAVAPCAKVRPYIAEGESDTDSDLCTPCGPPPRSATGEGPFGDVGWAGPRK
Sequence of Interleukin-17A (Homo sapiens) (Q16552 whole entry): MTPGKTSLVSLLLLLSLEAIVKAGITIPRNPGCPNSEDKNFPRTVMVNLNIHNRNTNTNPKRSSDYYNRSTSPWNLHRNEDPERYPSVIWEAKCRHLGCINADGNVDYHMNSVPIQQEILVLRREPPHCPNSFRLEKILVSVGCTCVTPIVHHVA
Sequence of Proprotein convertase subtilisin/kexin type 9 (Homo sapiens) (Q8NBP7 31-152 limits assumed): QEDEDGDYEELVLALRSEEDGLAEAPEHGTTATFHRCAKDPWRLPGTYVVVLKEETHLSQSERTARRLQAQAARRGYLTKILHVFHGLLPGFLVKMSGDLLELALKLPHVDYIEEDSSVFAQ
Sequence of Proprotein convertase subtilisin/kexin type 9 (Homo sapiens) (Q8NBP7 153-692 limits assumed): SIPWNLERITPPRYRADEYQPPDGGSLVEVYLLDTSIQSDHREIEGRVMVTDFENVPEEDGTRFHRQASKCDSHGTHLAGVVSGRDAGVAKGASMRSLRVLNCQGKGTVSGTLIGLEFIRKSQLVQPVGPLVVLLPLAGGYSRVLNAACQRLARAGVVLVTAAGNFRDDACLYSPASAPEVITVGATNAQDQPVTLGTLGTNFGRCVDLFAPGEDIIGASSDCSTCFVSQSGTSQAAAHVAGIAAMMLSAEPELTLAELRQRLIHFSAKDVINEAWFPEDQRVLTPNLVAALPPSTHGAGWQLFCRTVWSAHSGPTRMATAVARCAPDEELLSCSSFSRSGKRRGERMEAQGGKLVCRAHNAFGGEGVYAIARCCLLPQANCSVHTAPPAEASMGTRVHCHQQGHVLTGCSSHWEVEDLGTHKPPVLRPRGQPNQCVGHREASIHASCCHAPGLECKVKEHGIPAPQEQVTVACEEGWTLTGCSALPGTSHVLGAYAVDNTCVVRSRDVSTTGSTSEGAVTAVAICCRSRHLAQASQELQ

| SMILES | inhibition (Cannabinoid receptor 2 [1]) | inhibition (Cannabinoid receptor 1 [2]) | Ki (Cannabinoid receptor 2 [4]; read-out: Ki) | other results |
| --- | --- | --- | --- | --- |
| COc1ccc(C(=O)c2cn(CCN3CCOCC3)c3ccc(OCC(=O)O)cc23)cc1 | > 50% | > 50% | > 10 µM | Ki (Cannabinoid receptor 1 [3]; read-out: Ki): > 10 µM |
| O=C(CCCCCNC(=O)COc1ccc(/C=C/C2=[N+]3C(=Cc4ccc(-c5cccs5)n4[B-]3(F)F)C=C2)cc1)NCCCCCCCCNC(=O)COc1ccc2c(c1)c(C(=O)c1cccc3ccccc13)cn2CCN1CCOCC1 | – | – | – | Ki (Cannabinoid receptor 2 [4]; hek293): Not Active |
| COc1ccc(C(=O)c2cn(CC3CCOC3)c3ccc(OCc4ccccc4)cc23)cc1 (configuration not stated) | – | – | – | Activity [5]: inactive; inhibition [6]: inactive; growth inhibition (GI) (Leishmania donovani): inactive; inhibition [7]: inactive; Activity [8]: inactive; Activity [9]: inactive; inhibition [10]: inactive |
| COc1ccc(C(=O)c2cn(CCN3CCOCC3)c3ccc(OCC(=O)NCCOCCOCCNC(=O)CCCCCNC(=O)COc4ccc(/C=C/C5=[N+]6C(=Cc7ccc(-c8cccs8)n7[B-]6(F)F)C=C5)cc4)cc23)cc1 | – | – | > 10 µM | – |
| NCCOCCOCCNC(=O)COc1ccc2c(c1)c(C(=O)c1cccc3ccccc13)cn2CCN1CCOCC1 | > 50% | > 50% | > 10 µM | – |
| COc1ccc(C(=O)c2cn(CCN3CCOCC3)c3cc(O)ccc23)cc1 | > 50% | – | > 10 µM | Ki (Cannabinoid receptor 1 [3]; hek293): Not Active |
| COc1ccc(C(=O)c2cn(CCN3CCOCC3)c3ccc(OCC(=O)N[C@@H](C)C(=O)N[C@@H](C)C(=O)NCCN)cc23)cc1 | – | > 50% | – | Ki (Cannabinoid receptor 2 [4]; hek293): Not Active |
| CCCCCCC(C)(C)c1ccc([C@@H]2C[C@H](O)CC[C@H]2CCCO)c(O)c1 [CP-55940] | – | – | – | Activity (HEK293 [11]): 98%; Activity (Cannabinoid receptor 2 [12]): Active; Activity (HEK293 [13]): 99.2%; Emax (Cannabinoid receptor 2 [14]): 41%; Activity (Cannabinoid receptor 1 [15]): Active |
| C[C@H](NC(=O)COc1ccc2c(c1)c(C(=O)c1cccc3ccccc13)cn2CCN1CCOCC1)C(=O)N[C@@H](C)C(=O)NCCN | – | > 50% | – | Ki (Cannabinoid receptor 2 [4]; hek293): Not Active |
| Cc1c(C(=O)c2cccc3ccccc23)c2cccc3c2n1[C@H](CN1CCOCC1)CO3 [WIN-552122] | – | – | – | Activity (HEK293 [11]): 102.6%; Activity (HEK293 [13]): 96.1% |
| COc1ccc(C(=O)c2cn(CCN3CCOCC3)c3ccc(OCC(=O)NC(C)(C)C(=O)NC(C)(C)C(=O)NCCNC(=O)CCCCCNC(=O)COc4ccc(/C=C/C5=[N+]6C(=Cc7ccc(-c8cccs8)n7[B-]6(F)F)C=C5)cc4)cc23)cc1 | – | – | > 10 µM | – |
| COc1ccc(C(=O)c2cn(CCN3CCOCC3)c3ccc(OCCCCC(=O)NCCOCCOCCNC(=O)CCCCCNC(=O)COc4ccc(/C=C/C5=[N+]6C(=Cc7ccc(-c8cccs8)n7[B-]6(F)F)C=C5)cc4)cc23)cc1 | – | – | > 10 µM | Ki (Cannabinoid receptor 1 [3]; read-out: Ki): > 10 µM |
| COc1ccc(C(=O)c2cn(CC3CCOC3)c3ccc(O)cc23)cc1 (configuration not stated) | > 50% | – | > 10 µM | Ki (Cannabinoid receptor 1 [3]; hek293): Not Active |
| COc1ccc(C(=O)c2cn(CCN3CCOCC3)c3ccc(OCC(=O)NCCOCCOCCN)cc23)cc1 | > 50% | > 50% | > 10 µM | – |
| COc1ccc(C(=O)c2cn(CCN3CCOCC3)c3ccc(OCC(=O)NCCCCCCCCN)cc23)cc1 | > 50% | > 50% | > 10 µM | – |
| O=C(O)COc1ccc2c(c1)c(C(=O)c1cccc3ccccc13)cn2CCN1CCOCC1 | > 50% | > 50% | > 10 µM | Ki (Cannabinoid receptor 1 [3]; read-out: Ki): > 10 µM |
| COc1ccc(C(=O)c2cn(CC3CCOCC3)c3ccc(OCCOCCOCCOCCNC(C)=O)cc23)cc1 | > 50% | – | > 10 µM | Ki (Cannabinoid receptor 1 [3]; hek293): Not Active |
| COc1ccc(C(=O)c2cn(CCN3CCOCC3)c3ccc(OCCCCCCC(=O)NCCOCCOCCNC(=O)CCCCCNC(=O)COc4ccc(/C=C/C5=[N+]6C(=Cc7ccc(-c8cccs8)n7[B-]6(F)F)C=C5)cc4)cc23)cc1 | – | – | > 10 µM | Ki (Cannabinoid receptor 1 [3]; read-out: Ki): > 10 µM |
| NCCCCCCCCNC(=O)COc1ccc2c(c1)c(C(=O)c1cccc3ccccc13)cn2CCN1CCOCC1 | > 50% | > 50% | > 10 µM | – |
| COc1ccc(C(=O)c2cn(CCN3CCOCC3)c3ccc(OCC(=O)NCCOCCOCCNC(C)=O)cc23)cc1 | > 50% | > 50% | > 10 µM | – |
| CC(C)(NC(=O)COc1ccc2c(c1)c(C(=O)c1cccc3ccccc13)cn2CCN1CCOCC1)C(=O)NC(C)(C)C(=O)NCCNC(=O)CCCCCNC(=O)COc1ccc(/C=C/C2=[N+]3C(=Cc4ccc(-c5cccs5)n4[B-]3(F)F)C=C2)cc1 | – | – | > 10 µM | – |
| COc1ccc(C(=O)c2cn(CC3CCOCC3)c3c(OCCCCC(=O)NCCOCCOCCNC(C)=O)cccc23)cc1 | > 50% | > 50% | > 10 µM | Ki (Cannabinoid receptor 1 [3]; read-out: Ki): > 10 µM |
| COc1ccc(C(=O)c2cn(CC3CCOCC3)c3ccc(OCC(=O)N[C@@H](C)C(=O)N[C@@H](C)C(=O)NCCN)cc23)cc1 | – | > 50% | – | Ki (Cannabinoid receptor 2 [4]; hek293): Not Active |
| COc1ccc(C(=O)c2cn(CC3CCOCC3)c3ccc(OCC(=O)NC(C)(C)C(=O)NC(C)(C)C(=O)NCCNC(=O)CCCCCNC(=O)COc4ccc(/C=C/C5=[N+]6C(=Cc7ccc(-c8cccs8)n7[B-]6(F)F)C=C5)cc4)cc23)cc1 | – | – | > 10 µM | – |
| COc1ccc(C(=O)c2cn(CCN3CCOCC3)c3ccc(OCC(=O)NCCCCCCCCNC(=O)CCCCCNC(=O)COc4ccc(/C=C/C5=[N+]6C(=Cc7ccc(-c8cccs8)n7[B-]6(F)F)C=C5)cc4)cc23)cc1 | – | – | – | Ki (Cannabinoid receptor 2 [4]; hek293): Not Active |
| O=C(CCCCCNC(=O)COc1ccc(/C=C/C2=[N+]3C(=Cc4ccc(-c5cccs5)n4[B-]3(F)F)C=C2)cc1)NCCOCCOCCNC(=O)COc1ccc2c(c1)c(C(=O)c1cccc3ccccc13)cn2CCN1CCOCC1 | – | – | > 10 µM | – |
